# Published values collected from several papers.
# Lines come from different studies, so protocols differ.
# Effect on: cell growth or viability
SMILES,cell line,test,conditions,IC50
CC1(P2(=O)CCCCC2)C=CCC=C1,HaCaT,MTT,72 h,> 100 µM
OCc1ccc(-c2nn(Cc3cccnc3)c3cccnc23)o1,HuCCT-1,ATP luminescence,,> 46 µM
Cc1ccc(S(=O)(=O)[O-])cc1.Nc1c([I+]c2ccccc2)c(=O)oc2ccccc12,HaCaT,MTT,48 h,35 µg/mL
O=C1CS/C(=N\c2ccccc2Cl)N1c1nnc(-c2ccc(C(F)(F)F)cc2/N=C2\SCC(=O)N2c2ccccc2Cl)s1,WI-38,MTT,,49.2 µM
CCCCn1cnc2ccc(-c3ccc(NC(=O)Nc4ccc(C)cc4)nc3)cc2c1=O,HCC827,CCK-8,72 h,9.15 µM
O=C1CSC(=Nc2cc([N+](=O)[O-])ccc2[N+](=O)[O-])N1c1nnc(-c2ccc(C(F)(F)F)cc2N=C2SCC(=O)N2c2cc([N+](=O)[O-])ccc2[N+](=O)[O-])s1,WI-38,MTT,,89.2 µM
NCc1ccc(-c2nn(Cc3ccncc3)c3ccccc23)o1,HuCCT-1,ATP luminescence,,> 46 µM
CCCCn1cnc2ccc(-c3ccc(NC(=O)Nc4ccccc4)nc3)cc2c1=O,HCC827,CCK-8,72 h,0.98 µM
OCc1ccc(-c2nn(Cc3ccccn3)c3ccccc23)o1,HuCCT-1,ATP luminescence,,> 46 µM
O=C1CS/C(=N\c2ccccc2O)N1c1nnc(-c2ccc(C(F)(F)F)cc2/N=C2\SCC(=O)N2c2ccccc2O)s1,WI-38,MTT,,32.3 µM
Cc1nc(Nc2ncc(C(=O)Nc3c(C)cccc3Cl)s2)cc(N2CC[C@H](O)C2)n1,OCI-LY19,ATP luminescence,72 h,> 10 µM
O=C(Nc1ccc(-c2ccc3ncn(Cc4ccccc4)c(=O)c3c2)cn1)C1CCCC1,HCC827,CCK-8,72 h,> 10 µM
OCc1ccc(-c2nn(Cc3ccccn3)c3cccnc23)o1,HuCCT-1,ATP luminescence,,> 46 µM
O=C(Nc1ccc(-c2ccc3ncn(Cc4ccccc4)c(=O)c3c2)cn1)c1ccc(F)cc1,HCC827,CCK-8,72 h,> 10 µM
COc1cccc2c1C(=O)c1c(O)c3c(c(O)c1C2=O)C[C@@](O)(C(=O)CO)C[C@@H]3O[C@H]1C[C@H](N)[C@H](O)[C@H](C)O1,HPAF-II,ATP luminescence,72 h,0.7 µM
CCCCC(=O)Nc1ccc(-c2ccc3ncn(CCC)c(=O)c3c2)c(C)n1,HCC827,CCK-8,72 h,1.68 µM
COc1cccc2c1C(=O)c1c(O)c3c(c(O)c1C2=O)C[C@@](O)(C(=O)CO)C[C@@H]3O[C@H]1C[C@H](N)[C@H](O)[C@H](C)O1,ASPC1,SRB,,5.91 µM
CCCn1cnc2ccc(-c3ccc(N4CCC(C)CC4=O)nc3)cc2c1=O (stereo not shown),HCC827,CCK-8,72 h,> 10 µM
O=C1CS/C(=N\c2cc(C(F)(F)F)ccc2-c2nnc(N3C(=O)CS/C3=N\c3cc(O)cc(Br)c3)s2)N1c1cc(O)cc(Br)c1,WI-38,MTT,,71.1 µM
